Measurements as given in ChEMBL document CHEMBL4330069, “Boosting the efficacy of anti-MRSA β-lactam antibiotics via an easily accessible, non-cytotoxic and orally bioavailable FtsZ inhibitor” (Eur J Med Chem, 2019).
≈ marks a conversion by molar mass, not a printed value.

Key:
[1] = system: Staphylococcus aureus; experiment: Antibacterial activity against Staphylococcus aureus ATCC 29213 by broth microdilution assay; type: functional
Procedure, shortened: (§1)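 Broth microdilution per CLSI guidelines; compounds dissolved in DMSO; single agents tested; growth inhibition read by eye; run in duplicate (table footnote states at least triplicates).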

[2] = system: L929; experiment: Cytotoxicity against mouse L929 cells by MTS assay; type: cell-based
Procedure, shortened: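 MTS assay on L929 mouse fibroblasts; IC50 reported as the average of three independent measurements.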

[3] = Selective index, ratio of IC50 for mouse L929 cells to MIC for Staphylococcus aureus ATCC 29213
Procedure, shortened: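 Selectivity index calculated as L929 IC50 (μM) divided by S. aureus MIC (μM).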

[4] = system: Escherichia coli; experiment: Antibacterial activity against Escherichia coli ATCC 25922 by broth microdilution assay; type: functional; procedure, shortened: as §1

MIC [1] | MIC [4] | SMILES | IC50 [2] | Selectivity Index [3]
3.1 µM (≈ 0.928 µg/mL) | > 64 µg/mL | CCCCCCCCCOc1ccc(F)c(C(N)=O)c1F | 90 µM | 29
13 µM (≈ 3.88 µg/mL) | > 64 µg/mL | CCCCCCCC(C)Nc1ccc(F)c(C(N)=O)c1F (stereo unspecified) | > 100 µM | >8
50 µM (≈ 14.2 µg/mL) | > 64 µg/mL | CCCCCCCCNc1ccc(F)c(C(N)=O)c1F | > 100 µM | >2
50 µM (≈ 15.7 µg/mL) | > 64 µg/mL | CCCCCCCCCNc1ccc(F)c(/C(N)=N/O)c1F | > 100 µM | >2
25 µM (≈ 7.41 µg/mL) | > 64 µg/mL | CCCCCC/C=C\CNc1ccc(F)c(C(N)=O)c1F | 99 µM | 4
13 µM (≈ 3.88 µg/mL) | > 64 µg/mL | CCCCCCCCN(C)c1ccc(F)c(C(N)=O)c1F | 92 µM | 7

The next lines start with the compound.

SMILES | MIC [1] | MIC [4] | IC50 [2] | Selectivity Index [3]
NC(=O)c1c(F)ccc(N(Cc2ccc(Cl)cc2)Cc2ccc(Cl)cc2)c1F | 13 µM (≈ 5.48 µg/mL) | > 64 µg/mL | > 100 µM | >8
CCCCCCCCCN(C)c1ccc(F)c(/C(N)=N/O)c1F | 13 µM (≈ 4.26 µg/mL) | > 64 µg/mL | > 100 µM | >8
CCCCCOc1cccc(CNc2ccc(F)c(C(N)=O)c2F)c1 | 50 µM (≈ 17.4 µg/mL) | > 64 µg/mL | 87 µM | 2
CCCCCCCCCN(C)c1ccc(F)c(C(=N)N)c1F | 50 µM (≈ 15.6 µg/mL) | > 64 µg/mL | > 100 µM | >2
CCCCCCCCCNc1ccc(F)c(-c2nnn[nH]2)c1F | 50 µM (≈ 16.2 µg/mL) | > 64 µg/mL | > 100 µM | >2
CCCCCCCCCN(C)c1ccc(F)c(C(N)=O)c1F | 3.1 µM (≈ 0.968 µg/mL) | > 64 µg/mL | 60 µM | 19
NC(=O)c1c(F)ccc(N(Cc2ccc(F)cc2)Cc2ccc(F)cc2)c1F | 50 µM (≈ 19.4 µg/mL) | > 64 µg/mL | > 100 µM | >2
CCCCOc1cccc(CNc2ccc(F)c(C(N)=O)c2F)c1 | 50 µM (≈ 16.7 µg/mL) | > 64 µg/mL | 99 µM | 2
